Shown are actives, neighbours in structure and some others; about 2.1% of the full set was active somewhere.
ERp5 block: blocks human ERp5 reductase activity on insulin; ERp5 insulin aggregation, absorbance 650 nm, 90 min; inhibition, % at 9.99 µM; 350,000 compounds, 0.05% hits; Q15084; AID 651711;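 active = mean replicate inhibition above about 25%, with every replicate also reaching it, limit read from the data, passing the limit was not always enough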
FN deposit inh: fibronectin deposition inhibition. inhibition, % at 12.6 µM. 350,000 compounds, 0.086% hits. AH1F fibroblasts, Alexa488-fibronectin deposition fluorescence, overnight;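 active = mean inhibition across replicates of 30% or more, regardless of how many single replicates reach that level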;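 also: positive control wells lacked labelled fibronectin entirely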
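Measured by – fluorescence 485/525 nm · System – AH1F fibroblast monolayer, labelled fibronectin deposition · Amount – 10000 cells per well · Buffer or medium – serum-reduced DMEM (2% serum) · Doses – single dose, pinned · Also added – fluorescent fibronectin at 24 nM final · Schedule – 1 h cell attachment, overnight exposure to compound and label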
AF4-AF9 inh: MLL-AF4/AF9 protein interaction inhibition | P42568 | AlphaScreen, biotin-AF4 peptide binding to FLAG-AF9 | inhibition, % at 10 µM | 350,000 compounds, 0.47% hits;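 active = every replicate reaching a set inhibition limit, whatever the replicate mean, cut at about 25% in these data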;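 also: 0% = plate neutral control median and 100% = total signal loss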
ARNT TACC3 PPI: disruptors of human ARNT/TACC3 interaction | Q9Y6A5 | AlphaScreen His-ARNT PAS-B/GST-TACC3 binding, luminescence; TACC3 fragment carries E629A point mutation | inhibition, % at 9.99 µM | 390,000 compounds, 0.66% hits | AID 623870;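 active = mean inhibition of replicates at least 50% and at least half of replicates each reaching 50%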;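 also: 0% = complete ARNT plus TACC3 wells and 100% = ARNT alone without TACC3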
PDI turbidity: inhibitors of human protein disulfide isomerase. P07237. PDI insulin aggregation turbidity, A650, 90 min. inhibition, % at 10 µM. 350,000 compounds, 0.052% hits. AID 588391;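 active = mean inhibition across replicates of 30% or more, whatever share of single replicates reach that level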
Target sequence (P07237 whole entry, looked up): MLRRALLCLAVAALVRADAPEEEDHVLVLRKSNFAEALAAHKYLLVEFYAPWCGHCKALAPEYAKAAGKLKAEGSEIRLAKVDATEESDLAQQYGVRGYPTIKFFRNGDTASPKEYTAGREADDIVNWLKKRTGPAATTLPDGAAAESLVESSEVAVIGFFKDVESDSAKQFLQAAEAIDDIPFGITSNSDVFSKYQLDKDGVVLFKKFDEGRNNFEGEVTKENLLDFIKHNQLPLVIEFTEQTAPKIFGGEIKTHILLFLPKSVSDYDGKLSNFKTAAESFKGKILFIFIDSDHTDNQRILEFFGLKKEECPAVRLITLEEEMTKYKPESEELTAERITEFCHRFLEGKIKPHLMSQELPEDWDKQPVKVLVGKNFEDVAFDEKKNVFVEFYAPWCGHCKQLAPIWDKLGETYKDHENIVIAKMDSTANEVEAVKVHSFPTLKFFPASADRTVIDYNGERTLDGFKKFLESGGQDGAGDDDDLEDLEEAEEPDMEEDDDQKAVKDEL
FGF22 binding: binders of recombinant human FGF22 by thermal shift. Q9HCT0. SYPRO orange fluorescence; percent of sucrose octasulfate shift, DMSO zero. activity (Tm shift, normalised), % at 9.99 µM. 340,000 compounds, 1.5% hits. AID 651658;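 active = mean Tm shift, scaled 0 neutral to 100 positive control, at about 1.3% or above, every replicate too, limit read from the data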
Starred values were filed as active, the others as inactive; x = no result shown.

SMILES | ERp5 block | FN deposit inh | AF4-AF9 inh | ARNT TACC3 PPI | PDI turbidity | FGF22 binding
O=C(C[C@@H]1C[C@H]2c3cc(NC(=O)Cc4ccncc4)ccc3O[C@H]2[C@@H](CO)O1)NCCN1CCCCC1 | -3 | x | 7 | -2 | x | 0
Brc1ccc(-c2nn3c(-c4ccccn4)nnc3s2)o1 | x | -9 | x | 68* | 1 | x
COc1ccc(CN(C2CCCC2)S(=O)(=O)c2ccc(-n3cnnn3)cc2)cc1OC | x | 31* | x | 1 | 4 | x
COc1ccccc1C1=NOC(COC(=O)c2ccc(Br)cc2)C1 (stereo not given) | 1 | 5 | 1 | 0 | -20 | 43*
COC(=O)/C=C1/C(=O)N/C(=N\c2nc(C)cc(C)n2)N1c1ccc(OC)cc1 | 0 | 2 | -1 | -10 | 0 | 44*
CCOC(=O)C1(CCCc2ccccc2)CCN(C(=O)[C@@H]2C[C@@H](C)NC(=S)N2)CC1 | -1 | -3 | 7 | 3 | 15 | 52*
O=C(NCCCN1CCOCC1)C(=O)N/N=C/c1ccccc1Cl | -2 | -23 | x | -3 | 0 | 0
Cc1ccc(-c2csc(NC(=O)CN3C(=O)CCC3=O)n2)cc1 | 3 | -17 | -4 | -5 | -4 | 0
C[C@H](CO)N1C[C@H](C)[C@H](CN(C)Cc2ccc3c(c2)OCCN3C)OCc2ccccc2-c2c(n(C)c3ccccc23)C1=O | -2 | -12 | 18 | x | x | 0
CN(C)/C=C/C(=O)c1ccc(Cl)s1 | 1 | 2 | 1 | 3 | 10 | 45*
COc1ccc2[nH]cc(CCNC(=O)Cc3ccc(Br)cc3)c2c1 | 0 | 5 | 5 | 5 | 12 | 0
Cc1[nH]n(-c2ccc(Br)cc2)c(=O)c1/C=N/NC(=O)c1ccccc1 | 4 | -3 | 8 | 27 | -9 | 0
Cc1cc(C2=NNC(=NCCc3ccccc3)SC2)c(C)n1CC1CCCO1 (stereo not given) | 4 | -5 | 12 | -7 | 1 | 0
Cc1nn(C)c2ncc(C(=O)c3cc(F)ccc3O)cc12 | x | x | x | x | 2 | x
COc1ccc(NC(=O)N[C@H]2CC[C@H](CC(=O)NCc3ccccn3)O[C@H]2CO)cc1 | 1 | x | -3 | 25 | x | 0
O=C(CCN1C(=O)/C(=C/c2cccc(Br)c2)SC1=S)Nc1cccnc1 | -3 | 2 | -2 | 7 | -19 | 1
Cc1noc(C)c1S(=O)(=O)Nc1cccc2c1O[C@@H](CN(C)C(=O)Nc1ccc(C(F)(F)F)cc1)[C@@H](C)CN([C@H](C)CO)C2=O | 7 | x | 0 | -7 | x | 0
C[C@H]1CN([C@@H](C)CO)C(=O)Cc2cc(NC(=O)CCN3CCOCC3)ccc2O[C@@H]1CN(C)Cc1ccc(-c2ccccc2)cc1 | -3 | x | 8 | x | x | 0
CC(C)NC(=O)N1[C@@H]2CN(CC(F)(F)F)C[C@H]1C2c1ccccc1 (stereo not given in full) | x | -14 | x | x | x | x
Cc1nnc2sc(SCC(=O)N3CCC(C)CC3)nn2c1=O | -1 | x | 2 | 63* | 19 | 0
COc1ccccc1-c1cn(CC[C@@H]2CC[C@@H](NS(=O)(=O)c3ccccc3C)[C@H](CO)O2)nn1 | 3 | 1 | -9 | -8 | x | 0
CCC(=O)NC(=S)NNC(=O)c1ccc(O)cc1 | 0 | x | 0 | 75* | 1 | 0
CC(=O)N(NC(=O)c1ccccc1Cl)C1CC(=O)N(c2ccc(C)cc2)C1=O (stereo not given) | x | -5 | x | 47* | 7 | x
Cc1nc(-n2[nH]c3c(c2=O)CCCC3)[nH]c(=O)c1Cc1ccccc1 | x | -8 | x | 59* | 5 | x
CN1CCN(/N=C/c2ccc(-c3ccc([N+](=O)[O-])cc3Cl)o2)CC1 | -3 | -17 | 36* | 4 | 0 | 0
SMILES | ERp5 block | FN deposit inh | AF4-AF9 inh | ARNT TACC3 PPI | PDI turbidity | FGF22 binding
Cc1ccc(C(=O)N/N=C\C=C\c2ccc(Br)cc2)cn1 | -2 | -1 | 0 | 9 | -8 | 43*
CC1=C(O)C(=O)C(C2=C(O)C(=O)C(C)=C(O)C2=O)=C(O)C1=O | 0 | x | -14 | 66* | x | 0
CSc1nc2ccc(NC(=O)C3=NNC(=O)CC3)cc2s1 | 0 | 12 | -4 | 1 | -3 | 43*
O=C(NNC(=O)C12CC3CC(CC(C3)C1)C2)c1ccccn1 | -3 | 18 | -2 | 75* | -2 | 0
CC(C)CC(NC(N)=O)C(=O)NCCc1ccc(Cl)cc1Cl (stereo not given) | 5 | -1 | 0 | -5 | 4 | 44*
Cc1ccccc1S(=O)(=O)N1[C@H](CO)[C@@H](c2ccc(-c3ccc(F)cc3)cc2)[C@@H]1C#N | 3 | -13 | 0 | -26 | x | 1
C/C(=N\NC(=O)c1ccncc1)c1cc2ccccc2o1 | 2 | -3 | 0 | -3 | -11 | 0
COc1cccc(NC(=O)C[C@H]2CC[C@@H]3[C@H](COc4ccc(NC(=O)C5CCCCC5)cc4C(=O)N3C)O2)c1 | 2 | -10 | 1 | 6 | x | 0
O=C(c1cc(F)c(F)c(F)c1F)N1CCN(C(=O)C2CCCO2)CC1 (stereo not given) | 2 | 1 | -8 | -6 | 11 | 44*
Cn1c(=O)[nH]c(=O)c2cc(C(=O)c3cc(F)ccc3O)cnc21 | -2 | -5 | -1 | -6 | -5 | 43*
Cc1ccc(S(=O)(=O)N(CC(=O)N/N=C/c2ccccc2C(=O)O)c2cc(Cl)cc(Cl)c2)cc1 | 6 | -8 | 2 | -4 | -5 | 43*
COc1ccccc1CNC(=O)C[C@H]1C=C[C@H](NC(C)=O)[C@H](CO)O1 | 3 | -7 | -1 | 5 | x | 0
COc1ccc2c3c([nH]c2c1)[C@H](CO)N(C(=O)Nc1ccc(F)cc1)CC31CN(C(=O)c2ccccc2F)C1 | -2 | x | 2 | x | x | x
Cc1ccn2cc(-c3ccc(NC(=O)c4ccco4)cc3)nc2c1 | x | 32* | x | 4 | -4 | x
CCOc1ccccc1Nc1cc2n(c(=O)n1)CCc1cc(OC)c(OC)cc1-2 | 3 | 22 | 0 | 18 | 3 | 42
Oc1cc(NCc2ccc(Cl)cc2)cc2cccnc12 | 1 | 7 | -1 | 37* | -6 | 0
O=c1[nH]nc(SCc2nc3ccccc3s2)n1C1CC1 | -1 | 7 | -1 | 1 | -3 | 43*
Oc1c(C(Nc2nc3ccccc3s2)c2ccco2)ccc2cccnc12 (stereo not given) | x | 4 | x | 14 | -1 | x
NC(=S)NNc1cccc2cccnc12 | -3 | 6 | 7 | 65* | -2 | 0
CCC(=O)N1CCCCN2[C@H](CO)[C@H](c3ccc(C#Cc4ccccc4)cc3)[C@@H]2C1 | 4 | x | -3 | 10 | x | 0

Compound activity as filed in PubChem BioAssay.
